Experimental data as given in PMC10798254 (Indian Journal of Nuclear Medicine : IJNM : The Official …, 2023).

How the values were obtained:
Serum TSH [1] = assay: Levothyroxine dose for TSH suppression in thyroid cancer; assay type: in vivo, Indian thyroid cancer patients
In short: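 Follow-up visits of treated thyroid cancer outpatients were evaluated prospectively, recording age, sex, weight, initial ATA risk category, serum TSH and prescribed levothyroxine. Visits with suppressed TSH were selected and dose per kg body weight calculated. Mean, median, range and lowest dose/kg were derived.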

Serum TSH [2] = conditions: ref the guidelines; cited from earlier work

Compound: N[C@@H](Cc1cc(I)c(Oc2cc(I)c(O)c(I)c2)c(I)c1)C(=O)O [Levothyroxine]
- patients receiving more than 2ug/kg in excess TSH suppression (Serum TSH [1]; 14 patients, TSH 0.01-0.09 mIU/L): 44%
- patients with suppressed TSH values with less than 2ug/kg dose (Serum TSH [1]; 16 patients): 50%
- mean suppressive dose (Serum TSH [1]; 36 patients, 90 follow-ups with suppressed TSH, SD 0.49): 2.21 ug/kg body weight
- maximum dose (Serum TSH [1]; in vivo): 3.33 µg/kg
- minimum dose required to keep the patient in suppression (Serum TSH [1]; in vivo): 1.29 µg/kg
- dose required for long-term TSH suppression (Serum TSH [2]): 2.2-2.7 ug/kg body weight
